In publication PMC2745078 (Journal of medicinal chemistry, 2009):
Like-named read-outs stand apart in the source and are kept apart here. Each block holds one compound with its values, some of them ahead of it.

Legend:
human 2N4R tau [1] = target: T1, human 2N4R tau (Homo sapiens, UniProt P10636); details: near physiological buffer conditions and tau concentrations ref 9; cited from earlier work
Dye aggregation = type: physicochemical; details: for slope of double log plot of monomer versus dimer concentration / dissociation equilibrium constant for dimerization (Kdim): assembly buffer; for dissociation equilibrium constant for dimerization (Kdim): 1 h at 37°C, mean ± S.D.
human 2N4R tau [2] = target: T1, human 2N4R tau; assay: Filter trap assay for ODS-induced fibrillization of tau; type: biochemical
[3] = tested on: sarkosyl-insoluble tau in organotypic slices from JNPL3 transgenic mice (human tau P301L); assay: Organotypic slice culture, sarkosyl-insoluble tau; type: cell-based
In short: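 Cortex/hippocampus of postnatal day-10 JNPL3 mice cut at 400 μm and cultured on membrane inserts 14 days (25% serum). One hemisphere given test compound (0.1 nM–1 μM) for 7 days; contralateral hemisphere given 0.008% DMSO. RIPA extracts equalised for protein, incubated in 1% sarkosyl, spun at 100,000g. Pellet immunoblotted with CP27. Densitometry n = 3, normalised to vehicle; Student's t test.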

[4] = tested on: organotypic slices from JNPL3 transgenic mice; assay: Organotypic slice culture, cleaved PARP1 and α-tubulin levels; type: cell-based; details: seven days
cell culture models = cell culture models ref 21, 26, 25; cited from earlier work
human 2N4R tau [5] = target: T1, human 2N4R tau; details: electron microscopy assay format

T1 sequence (P10636 1-441 isoform P10636-8): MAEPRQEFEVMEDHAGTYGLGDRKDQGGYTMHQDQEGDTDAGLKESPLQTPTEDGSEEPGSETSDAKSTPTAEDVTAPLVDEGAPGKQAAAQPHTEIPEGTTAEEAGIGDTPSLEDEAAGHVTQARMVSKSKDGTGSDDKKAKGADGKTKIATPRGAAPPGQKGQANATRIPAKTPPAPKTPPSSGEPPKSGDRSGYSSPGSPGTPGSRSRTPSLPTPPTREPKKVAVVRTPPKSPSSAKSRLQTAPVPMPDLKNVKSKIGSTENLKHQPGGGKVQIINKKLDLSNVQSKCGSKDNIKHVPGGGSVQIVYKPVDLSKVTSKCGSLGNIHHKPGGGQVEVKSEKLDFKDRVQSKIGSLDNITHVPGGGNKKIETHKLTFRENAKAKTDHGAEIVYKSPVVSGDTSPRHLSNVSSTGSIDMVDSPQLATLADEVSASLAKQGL

Structure (SMILES): CCC(/C=C1\Sc2ccc(OC)cc2N1CCO)=C\c1sc2ccc(OC)cc2[n+]1CCO.[I-] [Compound 1]
IC50 (human 2N4R tau [1]): submicromolar

Structure (SMILES): CCN1/C(=C/C=C/C2=[N+](CC)c3ccccc3C2(C)C)C(C)(C)c2ccccc21.[I-] [Compound 8]
dimerization (Dye aggregation; any concentration tested up to 96 μM): did not dimerize

Structure (SMILES): CCN1/C(=C/C(C)=C/c2sc3ccccc3[n+]2CC)Sc2ccccc21.[I-] [Compound 11, 3,3’-diethyl-9-methylthiacarbocyanine iodide]
decrease of IC50 by methyl meso substituent (human 2N4R tau [2]; 11 versus hydrogen meso compound): 3 fold
IC50 (human 2N4R tau [2]; IC50, filter trap assay): ~300 nM
slope of double log plot of monomer versus dimer concentration (Dye aggregation): 2.3 ± 0.1
dissociation equilibrium constant for dimerization (Kdim) (Dye aggregation): 20.9 ± 0.7 µM
concentration for dimerization relative to 1 (Dye aggregation; higher than 1 under identical conditions): 10.0 ± 0.2 fold
effect on tau aggregation ([3]; 100 nM, seven days): Inhibitory activity was lost
effect on tau aggregation ([3]; 300 nM and above, seven days): tau aggregation was induced
tau aggregation relative to DMSO vehicle alone ([3]; 1 – 10 nM, seven days): ~ 50%
lowest media concentration inhibiting tau aggregation ([3]; organotypic slices): 1 nM
levels of α-tubulin ([4]; 1 nM): unchanged
levels of α-tubulin ([4]; 1 μM): depletion of α-tubulin
levels of cleaved PARP1 ([4]; any tested concentration): did not increase
concentration initiating apoptosis and collapse of the microtubule cytoskeleton (cell culture models): > 300 nM

Structure (SMILES): CC(/C=C1\Sc2ccccc2N1CCCS(=O)(=O)[O-])=C\c1sc2ccccc2[n+]1CCCS(=O)(=O)[O-].CC[n+]1ccccc1 [Compound 12]
inhibitory activity (human 2N4R tau [2]; at up to 10 μM concentration): completely lost
slope of double log plot of monomer versus dimer concentration (Dye aggregation): 1.8 ± 0.1
dissociation equilibrium constant for dimerization (Kdim) (Dye aggregation): 7.5 ± 0.4 µM

Structure (SMILES): CN(C)c1ccc2nc3ccc(N(C)C)cc3[s+]c2c1.[Cl-] [Methylene blue, 3,7-bis(dimethylamino)phenothiazin-5-ium chloride]
behaviour as antagonist (human 2N4R tau [5]): partial antagonist

More lines, now with the values ahead:

slope of double log plot of monomer versus dimer concentration (Dye aggregation): 1.7 ± 0.1
dissociation equilibrium constant for dimerization (Kdim) (Dye aggregation): 0.68 ± 0.04 µM
Structure (SMILES): CCN1/C(=C/C=C/C=C/C=C/c2sc3ccccc3[n+]2CC)Sc2ccccc21.[I-] [Compound 5]

inhibitory activity (human 2N4R tau [2]; at the highest concentration tested): essentially no inhibitory activity
Structure (SMILES): CCN1/C(=C/C=C/c2oc3ccccc3[n+]2CC)Oc2ccccc21.[I-] [Compound 6]

reduction of inhibitory potency (human 2N4R tau [2]; 9 (three-carbon N-alkyl) versus 8 (two-carbon)): ~ 3 fold
Structure (SMILES): CCCN1/C(=C/C=C/C2=[N+](CCC)c3ccccc3C2(C)C)C(C)(C)c2ccccc21.[I-] [Compound 9]

inhibitory activity (human 2N4R tau [2]; at up to 10 μM concentration): completely eliminated activity
Structure (SMILES): CCCCCCN1/C(=C/C=C/c2sc3ccccc3[n+]2CCCCCC)Sc2ccccc21.[I-] [Compound 10]
